Structures are written as SMILES. Some results are limits rather than exact numbers.

The source of these data is ChEMBL document CHEMBL1124241, “Arylformamidines with antinociceptive properties” (1988).

Holding throughout (format): functional
The species entered for assay [1] is Mus musculus. As to the kind of experiment: Analgesic activity was determined in mouse writhing test. In outline:
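Mice received test compound sc; 30 min later 0.2 mL of 0.08 N HCl was given ip. Animals were watched for 15 min for absence of abdominal stretching (writhing). Activity was expressed as ED50 in mg/kg.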
On the technique in general: Writhing tests count abdominal constrictions after an irritant is injected.

In assay [2] the test system is Rattus norvegicus. As to the kind of experiment: Hypotensive activity in the rat as change in blood pressure (mmHg) at 24 hr after of 50 mg/kg oral dose of the compound. An outline of the steps:
(§1)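 Conscious restrained female Sprague-Dawley rats fitted with chronic indwelling aortic cannulas exteriorized at the nape. Towel restraint kept sympathetic tone high. Blood pressure was recorded directly by transducer and polygraph at 4 and 24 h after oral dosing in carboxymethylcellulose vehicle at 10 mL/kg. A change of ±5 mmHg was taken as not significant.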

The test system of assay [3] is Rattus norvegicus. The assay can be described thus: Hypotensive activity in the rat as change in blood pressure (mmHg) at 4 hr after a 50 mg/kg oral dose of the compound. An outline of the steps:
as §1

In assay [4] the test system is Rattus norvegicus. The assay can be described thus: Hypotensive activity in the rat as change in blood pressure (mmHg) at 24 hr after of 50 mg/kg oral dose of the compound; Bradycardia. In outline: as §1
In assay [5] the test system is Mus musculus. The assay can be described thus: Analgesic activity was determined in mouse pinch writhing test by intraperitoneal administration of 0.2 mL of 0.08 N HCl 30 min after the subcutaneous injection of the compound.
Assay [6] concerns Mus musculus. As to the kind of experiment: Analgesic activity was determined in mouse tail flick writhing test by intraperitoneal administration of 0.2 mL of 0.08 N HCl 30 min after the subcutaneous injection of the compound.
In assay [7] the test system is Mus musculus. As to the kind of experiment: Analgesic activity was determined in mouse writhing test by intraperitoneal administration of 0.2 mL of 0.08 N HCl 30 min after the subcutaneous injection of the compound(expt.2). The settings on record: 0.5 h.

As usually defined, the ED50 is the dose that gives a 50% effect, or the effect in half of the subjects. Read a high ED50 as weaker potency. In turn, `C/N=C\Nc1ccccc1Cl` registered an ED50 in the assay filed under Mus musculus [1] (Mus musculus) of 35 mg/kg.

Consider `Cc1cccnc1/N=C/N(C)C.Cl`, for which the ED50 in the assay listed under Mus musculus [1] (Mus musculus) was greater than 50 mg/kg. Also, the values for the BP with Rattus norvegicus [2] and in the assay with Rattus norvegicus [3] were 9 mmHg and 8 mmHg, respectively.

`Cc1cc(C(O)c2ccc(Cl)c(Cl)c2)cc(C)c1/N=C/N(C)C` (centres undefined) returned an ED50 in the assay filed under Mus musculus [1] (Mus musculus) greater than 50 mg/kg.

Consider `CCOC(=O)C(C)(OC(C)=O)c1cc(C)c(/N=C/N(C)C)c(C)c1` (centres undefined), for which, in the assay filed under Mus musculus [1] (Mus musculus), the ED50 was greater than 50 mg/kg.

For the compound `C/N=C\Nc1c(Cl)cccc1Cl.Cl`, the BP in the assay on Rattus norvegicus [4] was -13 mmHg; in the assay on Rattus norvegicus [3] it was -21 mmHg. The 50% effect level in the assay listed under Mus musculus [1] (Mus musculus) (ED50) was put at a dose of 4.4 mg/kg.

On to `CCOC(=O)C(C)c1cc(C)c(/N=C/N(C)C)c(C)c1` (centres undefined), for which the ED50 was 22 mg/kg in the assay on Mus musculus [5], 18 mg/kg with Mus musculus [6], 8 mg/kg in the assay filed under Mus musculus [1] and greater than 50 mg/kg in the assay listed under Mus musculus [1] (Mus musculus).

Regarding `CN(C)/C=N/c1c(Cl)cccc1Cl.Cl`, the BP is recorded as -4 mmHg with Rattus norvegicus [4] and -24 mmHg in the assay with Rattus norvegicus [3]. This compound returned a 50% effective dose (ED50) in the assay listed under Mus musculus [1] (Mus musculus) of 3 mg/kg.

`Cc1ccc(/N=C/N(C)C)c(C)c1.Cl`: in the assay filed under Mus musculus [1] (Mus musculus), the ED50 came out at 0.1 mg/kg.

In the case of `Cc1cccc(C)c1/N=C/N(C)C.Cl`, in the assay filed under Mus musculus [1] (Mus musculus), the ED50 amounted to 0.1 mg/kg. Further, the BP in the assay on Rattus norvegicus [2] is on record as -21 mmHg; with Rattus norvegicus [3], -15 mmHg.

On to `CCOC(=O)c1cc(C)c(/N=C/N(C)C)c(C)c1.Cl`, for which the ED50 in the assay listed under Mus musculus [1] (Mus musculus) was greater than 50 mg/kg.

As to `C/N=C\Nc1cc(Cl)ccc1Cl.Cl`, the 50% effective dose (ED50) in the assay listed under Mus musculus [1] (Mus musculus) is greater than 50 mg/kg. Besides, the BP came out at 5 mmHg in the assay on Rattus norvegicus [2] and 3 mmHg in the assay on Rattus norvegicus [3].

In turn, `Cc1cc(C(C)O)cc(C)c1/N=C/N(C)C` (centres undefined) registered an ED50 in the assay listed under Mus musculus [1] (Mus musculus) of 40 mg/kg.

Turning to `Clc1cccc(Cl)c1NC1=NCCN1` [CLONIDINE], the ED50 in the assay filed under Mus musculus [1] (Mus musculus) amounted to 0.02 mg/kg. The BP with Rattus norvegicus [3] is on record as -29 mmHg.

`CN(C)/C=N/c1cc(Cl)ccc1Cl.Cl` displayed an ED50 in the assay listed under Mus musculus [1] (Mus musculus) greater than 50 mg/kg. Moreover, the BP is reported as -4 mmHg in the assay with Rattus norvegicus [2] and -5 mmHg in the assay with Rattus norvegicus [3].

Consider `CCOC(=O)C(C)(O)c1cc(C)c(/N=C/N(C)C)c(C)c1` (centres undefined), for which the ED50 in the assay listed under Mus musculus [1] (Mus musculus) is greater than 50 mg/kg.

As to `CC(=O)OC(C)c1cc(C)c(/N=C/N(C)C)c(C)c1` (centres undefined), in the assay listed under Mus musculus [1] (Mus musculus), the ED50 is greater than 30 mg/kg.

In the assay listed under Mus musculus [1] (Mus musculus), `C/N=C\Nc1ccc(Cl)cc1Cl` yielded an ED50 greater than 50 mg/kg.

Regarding `C/N=C\Nc1cccc(Cl)c1Cl`, the ED50 in the assay listed under Mus musculus [1] (Mus musculus) was found to be 0.8 mg/kg.

In the case of `C/N=C\Nc1ccc(Cl)c(Cl)c1.Cl`, the ED50 in the assay filed under Mus musculus [1] (Mus musculus) was greater than 50 mg/kg. Besides, the values for the BP in the assay on Rattus norvegicus [2] and in the assay with Rattus norvegicus [3] were -3 mmHg and 0 mmHg, respectively.

On to `C/N=C\Nc1ccc(C)cc1C.Cl`, for which the BP in the assay with Rattus norvegicus [4] was -19 mmHg; in the assay on Rattus norvegicus [3], -10 mmHg. Further, the ED50 in the assay filed under Mus musculus [1] (Mus musculus) stood at 0.02 mg/kg.

For the compound `Cc1cc(C(O)c2ccc(Cl)cc2)cc(C)c1/N=C/N(C)C` (centres undefined), the ED50 in the assay filed under Mus musculus [1] (Mus musculus) is greater than 50 mg/kg.

On to `Cc1cc(C)c(/N=C/N(C)C)c(C)c1.Cl`, for which the 50% effective dose (ED50) was found to be 0.37 mg/kg with Mus musculus [7] and 0.4 mg/kg in the assay filed under Mus musculus [1] (Mus musculus). The BP is listed as 2 mmHg in the assay with Rattus norvegicus [2] and -10 mmHg with Rattus norvegicus [3].

Consider `C/N=C\Nc1c(C)cc(C)cc1C`, for which, in the assay listed under Mus musculus [1] (Mus musculus), it took a dose of 0.11 mg/kg to reach the 50% effect level (ED50).

`CN(C)/C=N/c1ccc(Cl)c(Cl)c1.Cl` returned an ED50 in the assay filed under Mus musculus [1] (Mus musculus) greater than 50 mg/kg. In addition, the BP came out at 2 mmHg in the assay with Rattus norvegicus [2] and 0 mmHg with Rattus norvegicus [3].
